Test results published in ChEMBL document CHEMBL1828575, “Design, synthesis and antiproliferative activities of biarylolefins based on polyhydroxylated and carbohydrate scaffolds” (Eur J Med Chem, 2011).

Legend:
Assay type in all cases: functional
NCI-H322M [1] = test: Cytotoxicity against human NCI-H322M cells assessed as cellular growth at 10 uM after 48 hrs by SRB assay
Summary of the method: (§1)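 NCI-60 panel lines grown in RPMI 1640 with 5% FBS and 2 mM L-glutamine. Plated at 5000–40,000 cells/well and preincubated 24 h at 37 °C, 5% CO₂, with time-zero plates fixed in TCA. Compounds, dissolved in DMSO and diluted in medium, were applied for 48 h. Cells were TCA-fixed (10% final for adherent, 16% for suspension) and stained with 0.4% SRB in 1% acetic acid. Dye was solubilised in 10 mM Tris base and read at 515 nm; growth was expressed as a percentage of untreated control.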

COLO 205 [2] = test: Antitumor activity against human COLO205 cells after 48 hrs by SRB assay; conditions: COLO 205, 48 h
Summary of the method: (§2)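 NCI60 panel in RPMI 1640 with 5% FBS and 2 mM L-glutamine. Cells were plated at 5000–40,000/well by doubling time, held 24 h, then time-zero plates were TCA-fixed. Five concentrations (10-fold or half-log dilutions of DMSO stocks) were applied for 48 h at 37 °C, 5% CO2. Cells were fixed with cold TCA (10% final adherent, 16% suspension) and stained with 0.4% SRB. Bound dye was dissolved in 10 mM Tris and read at 515 nm. GI50, TGI and LC50 were calculated per line.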

HCT-116 [3] = test: Antitumor activity against human HCT116 cells after 48 hrs by SRB assay; conditions: HCT-116, 48 h; summary of the method: as §2
HCT-116 [4] = test: Cytotoxicity against human HCT116 cells assessed as cellular growth at 10 uM after 48 hrs by SRB assay
Summary of the method: (§3)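 NCI60 single-dose screen of cells in RPMI 1640 with 5% FBS and 2 mM L-glutamine, preincubated 24 h at 37 °C, 5% CO₂. Cells were then exposed 48 h to compound added from DMSO stock. TCA-fixed, stained with 0.4% SRB in 1% acetic acid, dye solubilised in 10 mM Tris base and read at 515 nm. Growth is given as percent of untreated control.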

HOP-62 = test: Antitumor activity against human HOP62 cells after 48 hrs by SRB assay; conditions: HOP-62, 48 h; summary of the method: as §2
SK-MEL-28 = test: Antitumor activity against human SK-MEL-28 cells after 48 hrs by SRB assay; conditions: SK-MEL-28, 48 h
Summary of the method: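 NCI60 panel cells grown in RPMI 1640 with 5% FBS and 2 mM L-glutamine, plated at 5000–40,000 cells/well and preincubated 24 h at 37 °C, 5% CO₂. Compound was added from DMSO at five concentrations, 10-fold or 1/2 log dilutions, then incubated 48 h.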

MDA-MB-231 [5] = test: Cytotoxicity against human MDA-MB-231 cells assessed as cellular growth at 10 uM after 48 hrs by SRB assay; summary of the method: as §1
OVCAR-8 = test: Antitumor activity against human OVCAR8 cells after 48 hrs by SRB assay; conditions: OVCAR-8, 48 h; summary of the method: as §2
[6] = Cytotoxicity against human NCI60 cells assessed as cellular growth at 10 uM after 48 hrs by SRB assay relative to untreated control; summary of the method: as §1
A498 = test: Antitumor activity against human A498 cells after 48 hrs by SRB assay; conditions: A498, 48 h; summary of the method: as §2
MDA-MB-231 [7] = test: Antitumor activity against human MDA-MB-231 cells after 48 hrs by SRB assay; conditions: MDA-MB-231, 48 h; summary of the method: as §2
BT-549 = test: Antitumor activity against human BT549 cells after 48 hrs by SRB assay; conditions: BT-549, 48 h
Summary of the method: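 NCI60 screen: cells grown in RPMI 1640 with 5% FBS and 2 mM L-glutamine, plated at 5000–40,000 cells/well by doubling time, preincubated 24 h at 37 °C with 5% CO2. Compounds were diluted from DMSO stocks and given for 48 h, at five concentrations for dose response. A time-zero plate was TCA-fixed. Cells were TCA-fixed, stained with 0.4% SRB and read at 515 nm, with growth expressed relative to untreated controls.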

SF-295 = test: Cytotoxicity against human SF295 cells assessed as cellular growth at 10 uM after 48 hrs by SRB assay; summary of the method: as §1
MDA-MB-468 = test: Antitumor activity against human MDA-MB-468 cells after 48 hrs by SRB assay; conditions: MDA-MB-468, 48 h; summary of the method: as §2
RPMI-8226 = test: Cytotoxicity against human RPMI8226 cells assessed as cellular growth at 10 uM after 48 hrs by SRB assay; summary of the method: as §1
NCI-H322M [8] = test: Antitumor activity against human NCI-H322M cells after 48 hrs by SRB assay; summary of the method: as §2
OVCAR-3 = test: Antitumor activity against human OVCAR3 cells after 48 hrs by SRB assay; conditions: OVCAR-3, 48 h; summary of the method: as §2
NCI-H522 = test: Cytotoxicity against human NCI-H522 cells assessed as cellular growth at 10 uM after 48 hrs by SRB assay; summary of the method: as §1
SF-539 = test: Cytotoxicity against human SF539 cells assessed as cellular growth at 10 uM after 48 hrs by SRB assay; summary of the method: as §1
CCRF-CEM = test: Cytotoxicity against human CCRF-CEM cells assessed as cellular growth at 10 uM after 48 hrs by SRB assay; summary of the method: as §3
COLO 205 [9] = test: Cytotoxicity against human COLO205 cells assessed as cellular growth at 10 uM after 48 hrs by SRB assay; summary of the method: as §3
MDA-MB-435 = test: Cytotoxicity against human MDA-MB-435 cells assessed as cellular growth at 10 uM after 48 hrs by SRB assay; summary of the method: as §1
[10] = read-out: LC50 (the source's name)
[11] = read-out: pLC50 (the source's name) (converted)

Which Activity (NCI-H322M [1]) does the source give for `COc1ccc(/C(=C2/O[C@@H]([C@H]3COC(C)(C)O3)[C@H]3OC(C)(C)O[C@@H]23)c2cc(OC)c(OC)c(OC)c2)cc1O` here?
The Activity was 34.81%.

And the CC50 (COLO 205 [2]; [10])?
Its CC50 is > 100 µM.

What about the TGI (COLO 205 [2]; read-out: TGI) of the same molecule?
Its TGI is > 100 µM.

And the GI50 (COLO 205 [2]; read-out: pGI50 (converted))?
The GI50 was 17.8 µM.

What about the CC50 (COLO 205 [2]; [11]) of the same molecule?
Its CC50 is > 100 µM.

What about the TGI (COLO 205 [2]; read-out: pTGI (converted)) of the same molecule?
The TGI was > 100 µM.

What about the GI50 (HCT-116 [3]) of the same molecule?
Its GI50 is 4.14 µM.

And the LC50 (concentration giving 50% net cell kill) (HCT-116 [3])?
Its LC50 (concentration giving 50% net cell kill) is > 100 µM.

And the TGI (HCT-116 [3])?
Its TGI is > 100 µM.

What about the Activity (HCT-116 [4]) of the same molecule?
The Activity was 53.99%.

And the GI50 (HOP-62)?
Its GI50 is 5.93 µM.

What about the TGI (HOP-62) of the same molecule?
Its TGI is 25.5 µM.

And the CC50 (HOP-62; [10])?
Its CC50 is 96.8 µM.

And the LC50 (50% lethal concentration) (SK-MEL-28)?
The LC50 (50% lethal concentration) was > 100 µM.

And the GI50 (SK-MEL-28; read-out: GI50)?
Its GI50 is 5.45 µM.

And the TGI (SK-MEL-28; read-out: TGI)?
The TGI was > 100 µM.

And the GI50 (SK-MEL-28; read-out: pGI50 (converted))?
Its GI50 is 5.5 µM.

And the CC50 (SK-MEL-28; [11])?
Its CC50 is > 100 µM.

And the TGI (SK-MEL-28; read-out: pTGI)?
Its TGI is > 100 µM.

What about the Activity (MDA-MB-231 [5]) of the same molecule?
Its Activity is 43.9%.

And the GI50 (OVCAR-8; read-out: GI50)?
Its GI50 is 5.27 µM.

And the CC50 (OVCAR-8; [10])?
Its CC50 is > 100 µM.

And the TGI (OVCAR-8; read-out: TGI)?
The TGI was > 100 µM.

What about the GI50 (OVCAR-8; read-out: pGI50 (converted)) of the same molecule?
The GI50 was 5.25 µM.

What about the CC50 (OVCAR-8; [11]) of the same molecule?
The CC50 was > 100 µM.

What about the TGI (OVCAR-8; read-out: pTGI) of the same molecule?
The TGI was > 100 µM.

And the Activity [6]?
The Activity was 57%.

What about the GI50 (A498; read-out: GI50) of the same molecule?
Its GI50 is 3.57 µM.

What about the CC50 (A498; [10]) of the same molecule?
Its CC50 is > 100 µM.

And the TGI (A498; read-out: TGI)?
Its TGI is > 100 µM.

And the GI50 (A498; read-out: pGI50 (converted))?
Its GI50 is 35.5 µM.

And the CC50 (A498; [11])?
Its CC50 is > 100 µM.

What about the TGI (A498; read-out: pTGI (converted)) of the same molecule?
Its TGI is > 100 µM.

What about the GI50 (MDA-MB-231 [7]) of the same molecule?
The GI50 was 4.58 µM.

What about the TGI (MDA-MB-231 [7]) of the same molecule?
Its TGI is 30.7 µM.

What about the CC50 (MDA-MB-231 [7]; [10]) of the same molecule?
Its CC50 is > 100 µM.

And the GI50 (BT-549; read-out: GI50)?
The GI50 was 5.39 µM.

And the CC50 (BT-549; [10])?
Its CC50 is > 100 µM.

What about the TGI (BT-549; read-out: TGI) of the same molecule?
Its TGI is > 100 µM.

What about the GI50 (BT-549; read-out: pGI50 (converted)) of the same molecule?
Its GI50 is 5.37 µM.

And the CC50 (BT-549; [11])?
The CC50 was > 100 µM.

What about the TGI (BT-549; read-out: pTGI (converted)) of the same molecule?
Its TGI is > 100 µM.

And the Activity (SF-295)?
Its Activity is 85.23%.

And the GI50 (MDA-MB-468; read-out: GI50)?
Its GI50 is 1.45 µM.

What about the CC50 (MDA-MB-468; [10]) of the same molecule?
Its CC50 is 80.6 µM.

What about the TGI (MDA-MB-468; read-out: TGI) of the same molecule?
The TGI was 34.1 µM.

What about the GI50 (MDA-MB-468; read-out: pGI50 (converted)) of the same molecule?
Its GI50 is 14.5 µM.

What about the CC50 (MDA-MB-468; [11]) of the same molecule?
The CC50 was > 100 µM.

What about the TGI (MDA-MB-468; read-out: pTGI (converted)) of the same molecule?
Its TGI is 33.9 µM.

And the Activity (RPMI-8226)?
The Activity was 63.56%.

What about the GI50 (NCI-H322M [8]; read-out: GI50) of the same molecule?
The GI50 was 6.58 µM.

What about the CC50 (NCI-H322M [8]; [10]) of the same molecule?
Its CC50 is > 100 µM.

What about the TGI (NCI-H322M [8]; read-out: TGI) of the same molecule?
The TGI was > 100 µM.

What about the GI50 (NCI-H322M [8]; read-out: pGI50 (converted)) of the same molecule?
The GI50 was 6.61 µM.

What about the CC50 (NCI-H322M [8]; [11]) of the same molecule?
The CC50 was > 100 µM.

What about the TGI (NCI-H322M [8]; read-out: pTGI) of the same molecule?
Its TGI is > 100 µM.

And the GI50 (OVCAR-3)?
The GI50 was 2.38 µM.

What about the TGI (OVCAR-3) of the same molecule?
Its TGI is 5.34 µM.

What about the CC50 (OVCAR-3; [10]) of the same molecule?
The CC50 was 22.9 µM.

And the Activity (NCI-H522)?
The Activity was 43.38%.

And the Activity (SF-539)?
Its Activity is 9.85%.

What about the Activity (CCRF-CEM) of the same molecule?
The Activity was 47.94%.

What about the Activity (COLO 205 [9]) of the same molecule?
The Activity was 120.76%.

And the Activity (MDA-MB-435)?
The Activity was 44.7%.
